Laboratory results from ChEMBL document CHEMBL4354861, “Re-Evaluating the Mechanism of Action of α,β-Unsaturated Carbonyl DUB Inhibitors b-AP15 and VLX1570: A Paradigmatic Example of Unspecific Protein Cross-linking with Michael Acceptor Motif-Containing Drugs” (J Med Chem, 2020).
The source made the active and inactive calls. No cut-off for these calls is given here.

What was measured:
[1] = biological target: Ubiquitin carboxyl-terminal hydrolase 2 (Homo sapiens) (UniProt O75604); assay: Inhibition of N-terminal His6-tagged […] recombinant human USP2 catalytic domain assessed as reduction in cleavage of luminescent substrate Ub-AML at 100 uM
Sequence of Ubiquitin carboxyl-terminal hydrolase 2 (Homo sapiens) (O75604 whole entry, the tested form may be a part): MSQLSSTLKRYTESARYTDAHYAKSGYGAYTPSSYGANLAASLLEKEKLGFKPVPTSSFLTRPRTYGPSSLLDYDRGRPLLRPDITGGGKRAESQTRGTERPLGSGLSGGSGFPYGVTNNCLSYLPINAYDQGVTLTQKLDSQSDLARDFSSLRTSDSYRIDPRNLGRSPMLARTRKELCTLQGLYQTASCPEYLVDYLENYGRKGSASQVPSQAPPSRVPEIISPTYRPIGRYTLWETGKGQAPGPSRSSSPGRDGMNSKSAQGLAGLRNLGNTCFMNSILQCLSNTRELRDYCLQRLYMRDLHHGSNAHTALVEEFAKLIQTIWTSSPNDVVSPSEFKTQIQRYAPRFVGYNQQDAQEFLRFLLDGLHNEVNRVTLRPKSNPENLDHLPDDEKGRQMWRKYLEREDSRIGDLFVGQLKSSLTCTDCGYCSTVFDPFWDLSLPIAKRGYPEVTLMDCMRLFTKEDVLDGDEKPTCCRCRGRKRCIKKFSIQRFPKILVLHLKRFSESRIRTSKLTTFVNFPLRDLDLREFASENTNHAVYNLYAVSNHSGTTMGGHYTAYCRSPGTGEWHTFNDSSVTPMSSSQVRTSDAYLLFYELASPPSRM
Summary of the method: (§1)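 Purified recombinant DUBs assayed with Ub-AML as luminescent substrate, using the Glo reagent protocol and read on a microplate luminometer.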

[2] = biological target: Tumor necrosis factor alpha-induced protein 3 (Homo sapiens) (UniProt P21580); assay: Inhibition of A20 catalytic domain (unknown origin) assessed as reduction in cleavage of luminescent substrate Ub-AML at 100 uM; summary of the method: as §1
Sequence of Tumor necrosis factor alpha-induced protein 3 (Homo sapiens) (P21580 whole entry, the tested form may be a part): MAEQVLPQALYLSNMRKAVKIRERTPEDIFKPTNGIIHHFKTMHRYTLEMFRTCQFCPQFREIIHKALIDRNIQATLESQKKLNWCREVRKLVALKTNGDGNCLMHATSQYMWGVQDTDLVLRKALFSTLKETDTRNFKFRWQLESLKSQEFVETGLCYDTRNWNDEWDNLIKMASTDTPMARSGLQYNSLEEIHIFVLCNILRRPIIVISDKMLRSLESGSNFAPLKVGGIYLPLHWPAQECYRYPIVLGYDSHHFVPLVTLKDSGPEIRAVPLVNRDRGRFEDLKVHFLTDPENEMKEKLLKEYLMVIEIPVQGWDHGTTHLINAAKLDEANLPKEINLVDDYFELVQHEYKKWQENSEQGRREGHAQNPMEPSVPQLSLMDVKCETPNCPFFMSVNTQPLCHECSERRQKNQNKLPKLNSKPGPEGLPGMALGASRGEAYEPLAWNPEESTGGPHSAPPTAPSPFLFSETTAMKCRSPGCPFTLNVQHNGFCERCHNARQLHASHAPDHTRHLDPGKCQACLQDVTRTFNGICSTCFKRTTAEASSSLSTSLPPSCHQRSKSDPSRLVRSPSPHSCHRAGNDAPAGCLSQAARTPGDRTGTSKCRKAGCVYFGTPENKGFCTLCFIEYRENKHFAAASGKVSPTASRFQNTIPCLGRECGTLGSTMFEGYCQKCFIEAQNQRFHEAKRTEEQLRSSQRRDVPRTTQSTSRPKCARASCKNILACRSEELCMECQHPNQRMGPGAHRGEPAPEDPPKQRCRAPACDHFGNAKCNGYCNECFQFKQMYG

[3] = biological target: Ubiquitin carboxyl-terminal hydrolase 5 (Homo sapiens) (UniProt P45974); assay: Inhibition of human recombinant isopeptidase T assessed as reduction in cleavage of luminescent substrate Ub-AML at 100 uM; summary of the method: as §1
Sequence of Ubiquitin carboxyl-terminal hydrolase 5 (Homo sapiens) (P45974 whole entry): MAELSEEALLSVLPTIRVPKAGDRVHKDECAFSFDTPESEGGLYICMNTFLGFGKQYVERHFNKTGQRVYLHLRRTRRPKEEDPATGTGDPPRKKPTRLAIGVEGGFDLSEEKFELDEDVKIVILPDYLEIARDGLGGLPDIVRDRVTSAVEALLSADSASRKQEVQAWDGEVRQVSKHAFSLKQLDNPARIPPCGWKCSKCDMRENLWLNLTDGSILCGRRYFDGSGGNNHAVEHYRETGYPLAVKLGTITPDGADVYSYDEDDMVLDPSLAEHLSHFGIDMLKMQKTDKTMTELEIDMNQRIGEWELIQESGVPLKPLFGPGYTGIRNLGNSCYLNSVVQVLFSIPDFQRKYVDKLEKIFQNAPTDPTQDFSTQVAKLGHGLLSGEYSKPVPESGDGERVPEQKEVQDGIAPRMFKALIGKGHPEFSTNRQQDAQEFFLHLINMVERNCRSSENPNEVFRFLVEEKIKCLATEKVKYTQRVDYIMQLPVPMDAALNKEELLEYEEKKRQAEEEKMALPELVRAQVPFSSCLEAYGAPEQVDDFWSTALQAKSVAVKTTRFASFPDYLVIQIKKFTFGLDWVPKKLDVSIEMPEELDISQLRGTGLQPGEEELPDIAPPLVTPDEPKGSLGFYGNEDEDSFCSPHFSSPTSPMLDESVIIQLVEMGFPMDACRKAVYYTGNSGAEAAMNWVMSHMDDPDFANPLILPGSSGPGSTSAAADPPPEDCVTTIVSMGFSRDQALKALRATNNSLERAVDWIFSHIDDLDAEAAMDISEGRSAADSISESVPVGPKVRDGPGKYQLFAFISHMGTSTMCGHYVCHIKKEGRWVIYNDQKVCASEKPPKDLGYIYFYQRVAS

[4] = biological target: Ubiquitin carboxyl-terminal hydrolase isozyme L1 (Homo sapiens) (UniProt P09936); assay: Inhibition of human recombinant UCHL1 assessed as reduction in cleavage of luminescent substrate Ub-AML at 100 uM; summary of the method: as §1
Sequence of Ubiquitin carboxyl-terminal hydrolase isozyme L1 (Homo sapiens) (P09936 whole entry, looked up): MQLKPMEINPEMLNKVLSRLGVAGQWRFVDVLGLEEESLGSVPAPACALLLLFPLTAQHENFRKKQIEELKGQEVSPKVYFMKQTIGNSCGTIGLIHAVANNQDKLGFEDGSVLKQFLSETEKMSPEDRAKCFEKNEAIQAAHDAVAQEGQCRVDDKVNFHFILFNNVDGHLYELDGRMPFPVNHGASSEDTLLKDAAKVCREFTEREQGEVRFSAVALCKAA

[5] = biological target: Ubiquitin carboxyl-terminal hydrolase isozyme L3 (Homo sapiens) (UniProt P15374); assay: Inhibition of human recombinant UCHL3 assessed as reduction in cleavage of luminescent substrate Ub-AML at 100 uM; summary of the method: as §1
Sequence of Ubiquitin carboxyl-terminal hydrolase isozyme L3 (Homo sapiens) (P15374 whole entry): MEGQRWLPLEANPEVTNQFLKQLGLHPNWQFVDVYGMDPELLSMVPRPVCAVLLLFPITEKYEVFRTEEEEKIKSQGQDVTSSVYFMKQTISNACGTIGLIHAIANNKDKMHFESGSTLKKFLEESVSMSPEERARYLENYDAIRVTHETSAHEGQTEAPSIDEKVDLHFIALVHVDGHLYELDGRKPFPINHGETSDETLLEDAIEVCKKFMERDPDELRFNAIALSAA

HCT-116 = assay: Cytotoxicity in human HCT116 cells assessed as reduction in cell viability incubated for 72 hrs Cell-titer Glo reagent based assay; type: functional
Summary of the method: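 Tumor lines grown at 37 °C, 5% CO2 with 10% FBS (DMEM for HeLa and SiHa; RPMI for HCT116) and exposed to compound for 72 h. Viability read by CellTiter Glo luminescence; IC50 derived from n=6.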

[6] = biological target: T1, Ubiquitin carboxyl-terminal hydrolase isozyme L5 (Homo sapiens) (UniProt Q9Y5K5); assay: Inhibition of UCH-37 in human HeLa crude cell extracts assessed as induction of formation of high molecular weight complexes with […] at 10 uM incubated for 2 hrs by immunoblot analysis; type: cell-free
T1 sequence (whole entry): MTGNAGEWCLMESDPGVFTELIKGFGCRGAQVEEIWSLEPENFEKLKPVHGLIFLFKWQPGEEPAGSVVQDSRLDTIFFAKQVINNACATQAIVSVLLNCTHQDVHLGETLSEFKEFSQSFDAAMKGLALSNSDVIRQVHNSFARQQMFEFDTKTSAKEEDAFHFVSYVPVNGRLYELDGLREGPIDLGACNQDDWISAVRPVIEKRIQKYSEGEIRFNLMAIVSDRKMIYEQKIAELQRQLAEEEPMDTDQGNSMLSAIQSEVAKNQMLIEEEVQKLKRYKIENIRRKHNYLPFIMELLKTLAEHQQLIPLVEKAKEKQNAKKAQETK

[7] = biological target: T1, Ubiquitin carboxyl-terminal hydrolase isozyme L5 (Homo sapiens); assay: Inhibition of UCH-37 in intact human HeLa cells assessed as induction of formation of high molecular weight complexes with USP14 at 10 uM incubated for 2 hrs by immunoblot analysis; type: cell-based
Summary of the method: (§2)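 Intact HeLa cells (DMEM, 10% FBS, about 80% confluent) treated 2 h with vehicle or 10 μM compound, with or without 10 mM DTT or 10 mM GSH. Cells washed in cold PBS and lysed in RIPA with protease and phosphatase inhibitors. High-MW species detected by SDS-PAGE immunoblot; shorter exposures served as loading control.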

[8] = biological target: Ubiquitin carboxyl-terminal hydrolase 14 (Homo sapiens) (UniProt P54578); assay: Inhibition of USP14 in human HeLa crude cell extracts assessed as induction of formation of high molecular weight complexes with USP14 at 10 uM incubated for 2 hrs in presence of glutathione by immunoblot analysis; type: cell-free
Sequence of Ubiquitin carboxyl-terminal hydrolase 14 (Homo sapiens) (P54578 whole entry): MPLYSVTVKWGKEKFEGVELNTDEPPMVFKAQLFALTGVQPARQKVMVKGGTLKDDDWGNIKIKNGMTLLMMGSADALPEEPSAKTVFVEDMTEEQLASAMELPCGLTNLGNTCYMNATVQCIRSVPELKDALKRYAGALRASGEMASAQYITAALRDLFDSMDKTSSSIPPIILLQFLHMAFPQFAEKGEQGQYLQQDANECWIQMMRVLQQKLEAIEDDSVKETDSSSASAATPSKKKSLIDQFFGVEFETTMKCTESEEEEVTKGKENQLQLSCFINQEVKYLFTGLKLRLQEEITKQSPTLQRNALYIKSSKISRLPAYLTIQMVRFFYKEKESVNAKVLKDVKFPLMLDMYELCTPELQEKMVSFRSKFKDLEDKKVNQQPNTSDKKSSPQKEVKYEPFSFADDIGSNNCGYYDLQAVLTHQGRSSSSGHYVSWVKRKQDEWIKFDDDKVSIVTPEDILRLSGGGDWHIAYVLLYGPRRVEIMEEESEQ

[9] = biological target: Ubiquitin carboxyl-terminal hydrolase 14 (Homo sapiens) (UniProt P54578); assay: Inhibition of USP14 in intact human HeLa cells assessed as induction of formation of high molecular weight complexes with USP14 at 10 uM in presence of glutathione incubated for 2 hrs by immunoblot analysis; type: cell-based; summary of the method: as §2
[10] = biological target: T1, Ubiquitin carboxyl-terminal hydrolase isozyme L5 (Homo sapiens); assay: Inhibition of UCH-37 in intact human HeLa cells assessed as induction of formation of high molecular weight complexes with USP14 at 10 uM incubated for 2 hrs in presence of glutathione by immunoblot analysis; type: cell-based; summary of the method: as §2
HeLa [11] = assay: Inhibition of deubiquitinase in human HeLa cell extracts assessed as induction of accumulation of high molecular weight ubiquitylated proteins at 10 uM incubated for 2 hrs in presence of GSH by immunoblot analysis; type: cell-free
HeLa [12] = assay: Inhibition of deubiquitinase in human HeLa cell extracts assessed as increase in high molecular weight protein complexes at 10 uM incubated for 2 hrs in presence of GSH by SDS-PAGE and Coomassie Blue staining based method; type: cell-free
HeLa [13] = assay: Inhibition of deubiquitinase in human HeLa cell extracts assessed as induction of accumulation of high molecular weight mTOR proteins at 10 uM incubated for 2 hrs by immunoblot analysis; type: cell-free
[14] = biological target: T2, Ubiquitin carboxyl-terminal hydrolase 28 (Homo sapiens) (UniProt Q96RU2); assay: Inhibition of USP28 in human HeLa cell extracts assessed as inhibition of HA-Ub-C2Br probe labeling at 1 to 100 uM incubated for 30 mins by immunoblot analysis; type: cell-free
T2 sequence (whole entry): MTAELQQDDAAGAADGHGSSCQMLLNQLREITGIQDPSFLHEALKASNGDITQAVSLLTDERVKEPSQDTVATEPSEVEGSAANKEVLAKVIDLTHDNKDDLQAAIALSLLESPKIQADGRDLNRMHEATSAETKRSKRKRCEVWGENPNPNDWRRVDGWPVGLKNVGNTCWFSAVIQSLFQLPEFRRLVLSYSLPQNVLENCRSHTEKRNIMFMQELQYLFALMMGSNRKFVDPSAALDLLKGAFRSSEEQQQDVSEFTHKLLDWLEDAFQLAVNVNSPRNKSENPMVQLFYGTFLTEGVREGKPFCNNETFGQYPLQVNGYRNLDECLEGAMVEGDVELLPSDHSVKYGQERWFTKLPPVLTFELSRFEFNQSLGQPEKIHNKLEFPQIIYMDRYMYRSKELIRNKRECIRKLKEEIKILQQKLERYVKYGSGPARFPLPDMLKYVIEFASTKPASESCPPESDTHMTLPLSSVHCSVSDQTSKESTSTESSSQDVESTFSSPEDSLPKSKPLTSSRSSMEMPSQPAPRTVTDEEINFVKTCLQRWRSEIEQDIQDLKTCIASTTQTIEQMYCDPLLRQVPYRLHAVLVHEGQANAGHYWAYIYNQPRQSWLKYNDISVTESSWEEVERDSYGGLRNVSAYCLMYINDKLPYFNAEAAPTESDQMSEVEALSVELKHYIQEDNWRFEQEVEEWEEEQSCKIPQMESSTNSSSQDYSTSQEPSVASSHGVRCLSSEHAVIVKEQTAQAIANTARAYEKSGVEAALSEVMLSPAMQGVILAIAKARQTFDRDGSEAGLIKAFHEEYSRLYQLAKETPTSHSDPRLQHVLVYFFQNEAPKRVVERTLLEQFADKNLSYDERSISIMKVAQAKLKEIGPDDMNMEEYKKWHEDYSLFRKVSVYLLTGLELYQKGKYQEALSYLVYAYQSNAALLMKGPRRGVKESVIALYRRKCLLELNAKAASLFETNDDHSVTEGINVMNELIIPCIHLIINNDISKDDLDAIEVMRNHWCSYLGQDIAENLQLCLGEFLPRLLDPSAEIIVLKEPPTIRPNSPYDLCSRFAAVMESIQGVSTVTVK

C=CC(=O)N1C/C(=C\c2ccc([N+](=O)[O-])cc2)C(=O)/C(=C/c2ccc([N+](=O)[O-])cc2)C1
inhibition [1]: Active | inhibition [2]: Active | inhibition [3]: Active | inhibition [4]: Active | inhibition [5]: Active | Activity (HCT-116): Active | inhibition [6]: Active | inhibition [7]: Active | inhibition [8]: inactive | inhibition [9]: inactive | inhibition [10]: inactive | inhibition (HeLa [11]): inactive | inhibition (HeLa [12]): inactive | inhibition (HeLa [13]): Active | inhibition [14]: Active
